Source: ChEMBL document CHEMBL2163323, “Characterization and solubilization of pyrrole-imidazole polyamide aggregates” (J Med Chem, 2012)

What was measured:
[1] = Solubility of the compound in 0.1 % DMSO/PBS solution at 4 uM after 2 hrs by HPLC analysis; type: physicochemical; settings: buffer
Method in brief: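 A 4 mM DMSO stock was diluted 1000× into PBS, vortexed, sonicated 20 min at 25 °C and equilibrated 2 h at room temperature. After centrifugation for 20 min, the supernatant was analysed by HPLC at 310 nm against a standard curve. Maximum concentration was estimated from quantitation of the stock in 0.1% DMSO/water. Values are SD of ≥3 independent measurements.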

[2] = Solubility of the compound in 0.1 % DMSO/PBS solution assessed as radius of the aggregate particle at 4 uM measured over 10 mins by dynamic light scattering method; type: physicochemical; settings: buffer
Method in brief: (§1)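 DMSO stocks (1, 4, 10 mM) were centrifuged, then diluted 1000× into PBS (final 0.1% DMSO). Dynamic light scattering used a 659 nm laser at a 90° angle and 25 °C, with 10–15 s acquisitions over 10 min. Radius came from a cumulant fit of averaged autocorrelation functions at the lowest concentration giving 3× buffer signal. Values are SD of ≥3 independent measurements.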

[3] = Solubility of the compound in 0.1 % DMSO/PBS solution at 4 uM after 2 hrs by HPLC analysis in presence of 35 mM dextrose; type: physicochemical; settings: buffer
Method in brief: (§2)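 The 4 mM DMSO stock was diluted 1000× into PBS containing 35 mM dextrose, 5 mM γCD, 50 mM HpβCD or 6 mg/mL hypromellose. Samples were sonicated 20 min at 25 °C, equilibrated 2 h at room temperature and centrifuged. The soluble fraction was measured by HPLC peak area at 310 nm against a standard curve. Values are SD of ≥3 independent measurements.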

[4] = Solubility of the compound in 0.1 % DMSO/PBS solution at 4 uM after 2 hrs by HPLC analysis in presence of 5 mM gamma-cyclodextrin; type: physicochemical; settings: buffer; method in brief: as §2
[5] = Solubility of the compound in 0.1 % DMSO/PBS solution at 4 uM after 2 hrs by HPLC analysis in presence of 6 mg/ml hypromellose; type: physicochemical; settings: buffer; method in brief: as §2
[6] = Solubility of the compound in 0.1 % DMSO/PBS solution assessed as radius of the aggregate particle at 1 uM measured over 10 mins by dynamic light scattering method; type: physicochemical; settings: buffer; method in brief: as §1
Plasma [7] = experiment: Drug uptake in C57Bl/6 mouse plasma at 120 nmol, ip in 1 % DMSO/80 mM HPbeta-CD/PBS vehicle measured after 24 hrs; type: ADME, organism-based; settings: in vivo
Method in brief: (§3)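 C57bl/6 mice, 8–12 weeks old, received an IP injection of 200 μL PBS containing 120 nmol compound in the stated vehicle. Under isoflurane, blood was drawn retro-orbitally at three time points. Plasma from four mice was pooled (5 μL each), precipitated with methanol, spiked with Boc-Py-OMe as internal control, and quantified by HPLC at 310 nm against a standard curve.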

[8] = Plasma concentration of compound in C57Bl/6 mouse at 120 nmol, ip in 1 % DMSO/80 mM HPbeta-CD/PBS vehicle measured after 1.5 hrs; type: ADME, organism-based; method in brief: as §3
[9] = Solubility of the compound in 0.1 % DMSO/PBS solution at 4 uM after 2 hrs by HPLC analysis in presence of 50 mM 2-hydroxypropyl-beta-cyclodextrin; type: physicochemical; settings: buffer; method in brief: as §2
[10] = Plasma concentration of compound in C57Bl/6 mouse at 120 nmol, ip in 20 % DMSO/PBS vehicle measured after 1.5 hrs; type: ADME, organism-based; method in brief: as §3
Plasma [11] = experiment: Drug uptake in C57Bl/6 mouse plasma at 120 nmol, ip in 20 % DMSO/PBS vehicle measured after 24 hrs; type: ADME, organism-based; settings: in vivo; method in brief: as §3
A549 [12] = experiment: Drug uptake in human A549 cells incubated with mouse plasma isolated 4.5 hr post administration with compound measured after 16 hrs by confocal microscopy; type: ADME, cell-based
Method in brief: (§4)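 A549 cells were seeded at 100k cells/mL in F-12K/10% FBS and allowed to adhere for 18 h at 37 °C in 5% CO2. Medium was replaced with 200 μL fresh medium plus 20 μL plasma. The plasma came from mice given 120 nmol IP in 20% DMSO/80 mM HpβCD/PBS. After 16 h, live cells were imaged by confocal microscopy (63× oil objective, fluorescein filters).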

[13] = Solubility of the compound in 20 % DMSO/PBS; type: physicochemical; settings: buffer
A549 [14] = experiment: Drug uptake in human A549 cells incubated with mouse plasma isolated 1.5 hr post administration with compound measured after 16 hrs by confocal microscopy; type: ADME, cell-based; method in brief: as §4

Structure (SMILES)	solubility [1]	Activity [2]	further results
CC(=O)N[C@@H](CNC(=O)c1cc(NC(=O)c2cc(NC(=O)c3cc(NC(=O)c4nccn4C)cn3C)cn2C)cn1C)CC(=O)Nc1cn(C)c(C(=O)Nc2cc(C(=O)Nc3cc(C(=O)Nc4cc(C(=O)NCCCN(C)CCCNC(=O)c5cccc(C(=O)O)c5)n(C)c4)n(C)c3)n(C)c2)n1	Insoluble	74 nm	
Cn1cc2cc1C(=O)NCCCC(=O)Nc1cn(C)c(n1)C(=O)Nc1cn(C)c(n1)C(=O)Nc1cc(n(C)c1)C(=O)Nc1cc(n(C)c1)C(=O)NC[C@H](N)CC(=O)Nc1cc(n(C)c1)C(=O)Nc1cc(n(C)c1)C(=O)Nc1cc(n(C)c1)C(=O)N2	Insoluble	197 nm	solubility [3]: Insoluble; solubility [4]: soluble; solubility [5]: soluble
Cn1cc2cc1C(=O)NC[C@H](N)CC(=O)Nc1cc(n(C)c1)C(=O)Nc1cc(n(C)c1)C(=O)Nc1cc(n(C)c1)C(=O)Nc1cc(n(C)c1)C(=O)NC[C@H](N)CC(=O)Nc1cn(C)c(n1)C(=O)Nc1cn(C)c(n1)C(=O)Nc1cc(n(C)c1)C(=O)N2	Insoluble	347 nm	
CC(=O)N[C@H]1CNC(=O)c2cc(cn2C)NC(=O)c2cc(cn2C)NC(=O)c2nc(cn2C)NC(=O)c2nc(cn2C)NC(=O)C[C@@H](NC(C)=O)CNC(=O)c2cc(cn2C)NC(=O)c2cc(cn2C)NC(=O)c2cc(cn2C)NC(=O)c2cc(cn2C)NC(=O)C1	Insoluble	182 nm	
CN(CCCNC(=O)c1cccc(C(=O)O)c1)CCCNC(=O)c1cc(NC(=O)c2cc(NC(=O)c3cc(NC(=O)c4nc(NC(=O)C[C@H](CNC(=O)c5cc(NC(=O)c6cc(NC(=O)c7cc(NC(=O)c8nccn8C)cn7C)cn6C)cn5C)NC(=O)c5ccccc5)cn4C)cn3C)cn2C)cn1C	Insoluble	127 nm	Activity [6]: 87 nm
CN(CCCNC(=O)c1cc(NC(=O)c2cc(NC(=O)c3cc(NC(=O)c4nc(NC(=O)C[C@@H](N)CNC(=O)c5cc(NC(=O)c6cc(NC(=O)c7cc(NC(=O)c8nccn8C)cn7C)cn6C)cn5C)cn4C)cn3C)cn2C)cn1C)CCCNC(=S)Nc1ccc(-c2c3ccc(=O)cc-3oc3cc(O)ccc23)c(C(=O)O)c1			Activity [6]: 294 nm
CN(CCCNC(=O)c1cc(NC(=O)c2cc(NC(=O)c3cc(NC(=O)c4nc(NC(=O)C[C@H](CNC(=O)c5cc(NC(=O)c6cc(NC(=O)c7cc(NC(=O)c8nccn8C)cn7C)cn6C)cn5C)NC(=O)c5ccccc5)cn4C)cn3C)cn2C)cn1C)CCCNC(=S)Nc1ccc(-c2c3ccc(=O)cc-3oc3cc(O)ccc23)c(C(=O)O)c1			Activity [6]: 147 nm
CN(CCCNC(=O)c1cccc(C(=O)O)c1)CCCNC(=O)c1cc(NC(=O)c2cc(NC(=O)c3cc(NC(=O)c4cc(NC(=O)[C@H](N)CCNC(=O)c5cc(NC(=O)c6cc(NC(=O)c7nc(NC(=O)c8nccn8C)cn7C)cn6C)cn5C)cn4C)cn3C)cn2C)cn1C	Insoluble	124 nm	Drug uptake (Plasma [7]): Not Active; concentration at 1.5 h [8]: 13 µM; solubility [3]: Insoluble; solubility [4]: soluble; solubility [5]: soluble; solubility [9]: soluble; concentration at 1.5 h [10]: 13 µM; Drug uptake (Plasma [11]): Not Active
CN(CCCNC(=O)c1cccc(C(=O)O)c1)CCCNC(=O)c1cc(NC(=O)c2cc(NC(=O)c3cc(NC(=O)c4cc(NC(=O)C[C@@H](N)CNC(=O)c5cc(NC(=O)c6cc(NC(=O)c7nc(NC(=O)c8nccn8C)cn7C)cn6C)cn5C)cn4C)cn3C)cn2C)cn1C	Insoluble	108 nm	solubility [9]: soluble
CC(=O)N[C@@H](CNC(=O)c1cc(NC(=O)c2cc(NC(=O)c3nc(NC(=O)c4nccn4C)cn3C)cn2C)cn1C)CC(=O)Nc1cc(C(=O)Nc2cc(C(=O)Nc3cc(C(=O)Nc4cc(C(=O)NCCCN(C)CCCNC(=O)c5cccc(C(=O)O)c5)n(C)c4)n(C)c3)n(C)c2)n(C)c1	Insoluble	100 nm	solubility [9]: soluble
CN(CCCNC(=O)c1cccc(C(=O)O)c1)CCCNC(=O)c1cc(NC(=O)c2cc(NC(=O)c3cc(NC(=O)c4cc(NC(=O)C[C@H](CNC(=O)c5cc(NC(=O)c6cc(NC(=O)c7nc(NC(=O)c8nccn8C)cn7C)cn6C)cn5C)NC(=O)c5ccccc5)cn4C)cn3C)cn2C)cn1C	Insoluble	176 nm	solubility [9]: soluble; Activity [6]: 123 nm
CN(CCCNC(=O)c1cc(NC(=O)c2cc(NC(=O)c3cc(NC(=O)c4cc(NC(=O)[C@H](N)CCNC(=O)c5cc(NC(=O)c6cc(NC(=O)c7nc(NC(=O)c8nccn8C)cn7C)cn6C)cn5C)cn4C)cn3C)cn2C)cn1C)CCCNC(=S)Nc1ccc(-c2c3ccc(=O)cc-3oc3cc(O)ccc23)c(C(=O)O)c1			Drug uptake (A549 [12]): Not Active; solubility [13]: Insoluble; Drug uptake (A549 [14]): Active
CN(CCCNC(=O)c1cccc(C(=O)O)c1)CCCNC(=O)c1cc(NC(=O)c2cc(NC(=O)c3cc(NC(=O)c4nc(NC(=O)C[C@@H](N)CNC(=O)c5cc(NC(=O)c6cc(NC(=O)c7cc(NC(=O)c8nccn8C)cn7C)cn6C)cn5C)cn4C)cn3C)cn2C)cn1C	Insoluble	104 nm	
CN(CCCNC(=O)c1cccc(C(=O)O)c1)CCCNC(=O)c1cc(NC(=O)c2cc(NC(=O)c3cc(NC(=O)c4nc(NC(=O)[C@H](N)CCNC(=O)c5cc(NC(=O)c6cc(NC(=O)c7cc(NC(=O)c8nccn8C)cn7C)cn6C)cn5C)cn4C)cn3C)cn2C)cn1C	Insoluble	182 nm	
